One block for each compound: values may come before it.
Assays:
Assay type in all cases: ADME
[1] = (§1) Pseudo-first-order rate constant for the decomposition of compound at 25 degree C in presence of HCl at pH 1.00; settings: buffer
Summary of the method: (§2)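 Hydrolysis run in 5 vol % CH3CN-H2O, ionic strength 0.50 M (KCl), HCl solution, (25.0 ± 0.1) °C. pH meter readings corrected as pH = reading − 0.05, calibrated on standardized HCl. Progress followed by repetitive UV absorbance scans. Absorbance vs. time at 266.5 and 245 nm fit by least squares to the rate equation for two consecutive first-order processes, giving pseudo-first-order rate constants.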

[2] = Pseudo-first-order rate constant for the decomposition of compound at 25 degree C in presence of HCl at pH 2.31; settings: buffer; summary of the method: as §2
[3] = Pseudo-first-order rate constant for the decomposition of compound at 25 degree C in presence of HCl at pH 1.30; settings: buffer, pH 1.3; summary of the method: as §2
[4] = (§3) Pseudo-first-order rate constant for the decomposition of compound at 25 degree C in presence of HCl at pH 2.00; settings: buffer; summary of the method: as §2
[5] = Pseudo-first-order rate constant for the decomposition of compound at 25 degree C in presence of HCl at pH 2.62; settings: buffer; summary of the method: as §2
[6] = Pseudo-first-order rate constant for the decomposition of compound at 25 degree C in presence of HCl at pH 1.59; settings: buffer; summary of the method: as §2
[7] = Pseudo-first-order rate constant for the decomposition of compound at 25 degree C in presence of HCl at pH 3.02; settings: buffer
Summary of the method: (§4)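 Hydrolysis followed by UV absorbance (repetitive scans; traces at 266.5 and 245 nm) at 25.0 ± 0.1 °C in 5 vol % CH3CN-H2O, ionic strength 0.50 M (KCl). Media were HCl solutions, or acetate or phosphate buffers at 0.01 M total buffer. Meter pH was corrected by subtracting 0.05. Rate constants came from fitting absorbance vs. time to a first-order or two-consecutive-first-order equation.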

[8] = Pseudo-first-order rate constant for the decomposition of compound at 25 degree C in presence of KOAc/HCl at pH 3.71; settings: buffer; summary of the method: as §4
[9] = Pseudo-first-order rate constant for the decomposition of compound at 25 degree C in presence of KOAc/HCl at pH 4.60; settings: buffer, pH 4.6; summary of the method: as §4
[10] = Pseudo-first-order rate constant for the decomposition of compound at 25 degree C in presence of HCl at pH 1.00; Too fast to measure by conventional methods; settings: buffer; summary of the method: as §4
[11] = as §3; settings: buffer; summary of the method: as §4; remark: listed apart in the source
[12] = Pseudo-first-order rate constant for the decomposition of compound at 25 degree C in presence of K2HPO4/[…]/HCl at pH 6.77; settings: buffer; summary of the method: as §4
[13] = Pseudo-first-order rate constant for the decomposition of compound at 25 degree C in presence of K2HPO4/[…]/HCl at pH 5.75; settings: buffer; summary of the method: as §4
[14] = as §1; settings: buffer; summary of the method: as §4; remark: listed apart in the source
[15] = Pseudo-first-order rate constant for the decomposition of compound at 25 degree C in presence of K2HPO4/[…]/HCl at pH 7.55; settings: buffer; summary of the method: as §4
[16] = Pseudo-first-order rate constant for the decomposition of compound at 25 degree C in presence of KOAc/HCl at pH 5.64; settings: buffer; summary of the method: as §4
[17] = Pseudo-first-order rate constant for the decomposition of compound at 25 degree C in presence of HCl at pH 2.00; Too fast to measure by conventional methods; settings: buffer; summary of the method: as §4

SMILES: CC(=O)N=C1C=CC(=O)C=C1
k'' [1]: 0.00639 s⁻¹
k'' [2]: 0.000703 s⁻¹
k'' [3]: 0.0034 s⁻¹
k'' [4]: 0.000977 s⁻¹
k'' [5]: 0.000575 s⁻¹
k'' [6]: 0.0019 s⁻¹

k'' [1]: 0.00606 s⁻¹
k0 [7]: 0.0205 s⁻¹
k' [7]: 0.155 s⁻¹
k'' [7]: 0.000476 s⁻¹
k0 [8]: 0.0246 s⁻¹
k' [8]: 0.0246 s⁻¹
k'' [8]: 0.000471 s⁻¹
k0 [9]: 0.0263 s⁻¹
k' [9]: 0.0037 s⁻¹
k'' [9]: 0.000642 s⁻¹
k0 [11]: 0.0252 s⁻¹
k0 [12]: 0.0219 s⁻¹
k' [12]: 0.0000512 s⁻¹
k'' [4]: 0.000996 s⁻¹
k0 [13]: 0.0226 s⁻¹
k' [13]: 0.000303 s⁻¹
k'' [13]: 0.00287 s⁻¹
k0 [14]: 0.0271 s⁻¹
k0 [15]: 0.0214 s⁻¹
k' [15]: 0.0000288 s⁻¹
k0 [16]: 0.0224 s⁻¹
k' [16]: 0.000394 s⁻¹
k'' [16]: 0.00261 s⁻¹
SMILES: CCOc1ccc(N(OC(=O)C(C)(C)C)C(C)=O)cc1
k' [10]: Too fast to measure by conventional methods
k' [17]: Too fast to measure by conventional methods
